Results from the EternaBench riboswitch data.

Tested on: MS2 coat protein
Experiment: apparent Kd, MS2 coat protein; higher = weaker binding; RNA-MaP array; FMN 200 µM where present
Summary of the method: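 The titrant was SNAP-549-labelled MS2 coat protein, run from 0.7 or 1.5 nM in doubling steps to 3 µM. It was applied to designs transcribed by stalled E. coli RNA polymerase on Illumina sequencing-chip clusters, without ligand first and then with constant ligand, in 100 mM Tris-HCl pH 7.5, 80 mM KCl, 4 mM MgCl2, BSA, DTT, yeast tRNA and Tween-20. The apparent Kd is the median of filtered per-cluster binding-curve fits, with green signal normalised to red-channel RNA signal and control-cluster median Fmax.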

[1] = designed as: OFF switch for flavin mononucleotide, no ligand
[2] = ligand present: flavin mononucleotide, designed as: OFF switch for flavin mononucleotide
[3] = designed as: ON switch for flavin mononucleotide, no ligand
[4] = ligand present: flavin mononucleotide, designed as: ON switch for flavin mononucleotide

With “UAUAUAUAGUAAGGAUAUGUAAUUAUUUCAUAAACAGAAGGUACUGACAUGAGGAUCACCCAUGUUUUAGUGUGGGCAUGUAGA” the “apparent Kd” value [1] was 79.8 nM and the “apparent Kd” value [2] was 108 nM.

“CUGUUCCAUGUAGGAUAUGCAUAUUCUCAUUAUGCAGAAGGACAUGAGGAUCACCCAUGUAUGUUAUUAUCAUAUGUUACAUGU” was tested, and the “apparent Kd” value [1] was 34.3 nM and the “apparent Kd” value [2] was 241 nM.

With “GAGUGUACGGAGGAUAUGUUAUACGAUGACCGAACAGAAGGCCGAACAUGAGGAUCACCCAUGUGUCUUCUAGG” the “apparent Kd” value [1] was 16 nM and the “apparent Kd” value [2] was 22.8 nM.

“GCUGCGCGAGGAUAUGCGGUUUGCGCUGUGGCCCGUGGCGUACAUGAGGAUCACCCAUGUAGAAGGCGUGUGGG” was tested, and the “apparent Kd” value [1] was 22.9 nM and the “apparent Kd” value [2] was 23.3 nM.

“GGUGCUAUGUAGAAGGCAGAUCUGAUUCAGAUCUGAGGAUAUACAUGAGGAUCACCCAUGUUAUGCACCAGCACGAGAGUGCAC” was tested, and the “apparent Kd” value [1] was 7.57 nM and the “apparent Kd” value [2] was 13.3 nM.

With “GGGCCCGGAGGAUAUACAUGAGGAUCACCCAUGUACCCGGGCCCUAUUGGGUUUGGGUGUAGAAGGCCGGGCCC” the “apparent Kd” value [1] was 15 nM and the “apparent Kd” value [2] was 15.3 nM.

For “CCUCCACAUGAGGAUCACCCAUGUCAGGAUAUCGUGCGCGCGUUUUCGGUCUUUCGCGCGAGAAGGGACGACUG”, the “apparent Kd” value [1] was 30.3 nM and the “apparent Kd” value [2] was 30.9 nM.

For “UAUUUUAACUAAGGAUAUCUAUAUUAUUUUGAAACAUGAGGAUCACCCAUGUUCAUGGGAUUAUAGGAGAAGGUAGAUGAAUAA”, the “apparent Kd” value [3] was 14.6 nM and the “apparent Kd” value [4] was 9.54 nM.

In the case of “UGUUGUAUUACAGGAUAUCUAUUAUUUUUGUUUAGAGAAGGGUAUUCACAUGAGGAUCACCCAUGUAUAUACGAGGAAGUUGUG”, the “apparent Kd” value [3] is reported as 53.5 nM and the “apparent Kd” value [4] is reported as 61.8 nM.

In the case of “AUUUUAUAAUAGAAGGUAGACUUCAUGAGGAUCACCCAUGUGUUGGUACUAAGGAUAUGUAAUAACAUGAGGAUCACCCAUGUC”, the “apparent Kd” value [3] is reported as 53.3 nM and the “apparent Kd” value [4] is reported as 51.7 nM.

With “AGCAUGCUAGGAUAUACGAAACAUUAGGGUUCUUUGUAUGAACAUGAGGAUCACCCAUGUAGAAGGAGCGUGCA” the “apparent Kd” value [1] was 109 nM and the “apparent Kd” value [2] was 170 nM.

In the case of “GACAUGAGGAUCACCCAUGUCCGGGCCAAAAGAAGAAAUACCAGAAGGACCGGCAGAAAUGAGCGGUAGGAUAUGGGAUUCGUG”, the “apparent Kd” value [3] is reported as 36.7 nM and the “apparent Kd” value [4] is reported as 12.1 nM.

In the case of “AGAAAGAAGCAAGGAUAUUGUAAAAUUAAUGUACAAGAAGGUGCUGUUUAUGUCUCUUAACAUGAGGAUCACCCAUGUAUUGGU”, the “apparent Kd” value [3] is reported as 68.6 nM and the “apparent Kd” value [4] is reported as 45.9 nM.

For “UGCUAGUCAGGAUAUACGAACAUGUCAAAAGACGUGAAGGGACAUGAGGAUCACCCAUGUAGAAGGGACUAGCU”, the “apparent Kd” value [1] was 38.4 nM and the “apparent Kd” value [2] was 129 nM.

For “GGGCCGCUACGCCGGCUCCACGCACAGGAUAUGCAGUUACAUGAGGAUCACCCAUGUGGCCAUGUGCAGAAGGGUGAUUCGCGA”, the “apparent Kd” value [3] was 78.7 nM and the “apparent Kd” value [4] was 46.1 nM.

For “GUGGUCAGACAUGAGGAUCACCCAUGUGGAAUAAAUAAGGGACAGGAUAUUUAAUAUAGGAUAUAGAAGAAGGGUUGGUUGGUG”, the “apparent Kd” value [3] was 106 nM and the “apparent Kd” value [4] was 138 nM.

For “CAAGGGCAUGAGAAGGCAUAAUUUAUAUUACCACAUGUUUACAUGAGGAUCACCCAUGUUACCUAUGAGGAUAUCAUGCCUACA”, the “apparent Kd” value [1] was 12.7 nM and the “apparent Kd” value [2] was 10.2 nM.

With “CCGCGCAUAGGAUAUUAAUCUCACGACAUGAGGAUCACCCAUGUAACUCUGUGUGCGAUCUAAGAAGGGUGGGCUU” the “apparent Kd” value [1] was 28.8 nM and the “apparent Kd” value [2] was 24 nM.

With “ACAUGAGGAUCACCCAUGUAGAGUGGAGAAGGUAGAUACUUGUGACUCUCCCAUGUACAUAGGACUGAGGAUAUUCUAAUAAUU” the “apparent Kd” value [3] was 65.7 nM and the “apparent Kd” value [4] was 47.5 nM.

“GGCUCUGCUCGAGGAUAUAGCUGCAUGUAGUGUCCUGAGGCACAUGAGGAUCACCCAUGUGUAGGCUAGAAGGCGACAGAGGCG” was tested, and the “apparent Kd” value [1] was 188 nM and the “apparent Kd” value [2] was 276 nM.

In the case of “GUAACAUGAGGAUCACCCAUGUCGUGCUAGAUGAGUUCUAGUGAGGAUAUACAUGGUAAAUAACUGUAGAAGGUGCUGGGUACA”, the “apparent Kd” value [3] is reported as 192 nM and the “apparent Kd” value [4] is reported as 229 nM.

With “GGGUACAUCGGAGGAUAUCAUGUAAAUACAUGAGGAUCACCCAUGUCGAUGGAGACAUCGGAGAGUGAGAAGGCCGAUGUACCG” the “apparent Kd” value [3] was 257 nM and the “apparent Kd” value [4] was 13.3 nM.

For “UUCAGCUUGACAGGAUAUACAUGUCAGCGAAAGCUGACUAUCUUAAUAACAUGAGGAUCACCCAUGUAGAAGGGUCGAGCUGAA”, the “apparent Kd” value [1] was 16.4 nM and the “apparent Kd” value [2] was 25.6 nM.

In the case of “AUGUUACAUGAGGAUCACCCAUGUGAGGAUAUGUGUAUCCCUAAAAAAGUGUGGGACCAUAGAAGGCACUUGGA”, the “apparent Kd” value [1] is reported as 62.9 nM and the “apparent Kd” value [2] is reported as 98.1 nM.

For “ACAUGGAAGCAGGAUAUGCUUGUUUAAUUGUUUGCAGAAGGGCUAACAUGAGGAUCACCCAUGUAAGAGGUCUA”, the “apparent Kd” value [1] was 17 nM and the “apparent Kd” value [2] was 29.6 nM.

“AGUCGGAGCAGAGGAUAUAUACAUGAGGAUCACCCAUGUGACUGACUACGCUAGAAAUAGCAUGUAUAGAAGGCUGCUCCGACA” was tested, and the “apparent Kd” value [1] was 388 nM and the “apparent Kd” value [2] was 946 nM.

With “UAUCCACAUGAGGAUCACCCAUGUGAGGAUAUGUCCAUAUUCGGCAAAUCGGAUAUGGACAGAAGGCACACCGG” the “apparent Kd” value [1] was 36.9 nM and the “apparent Kd” value [2] was 103 nM.

In the case of “CGGUUACAAGGAUAUACAUGAGGAUCACCCAUGUCUCUCCGGGCGGAUCGAUAAUUUUGUAGAAGGUGUAAGGG”, the “apparent Kd” value [1] is reported as 24.5 nM and the “apparent Kd” value [2] is reported as 63.7 nM.

With “AACUAGCUAGGAUAUACAUGAGGAUCACCCAUGUAAAAAAAAAAAAAAAGAUAUAUAUGUAGAAGGAGCUAGUA” the “apparent Kd” value [1] was 33.7 nM and the “apparent Kd” value [2] was 44.9 nM.

For “ACUAUACGAGGAUAUACUGACGGGCCUCGGGCGUCCCUGCGACAUGAGGAUCACCCAUGUAGAAGGCGUAUACU”, the “apparent Kd” value [1] was 39.2 nM and the “apparent Kd” value [2] was 92.8 nM.

For “AGCUACGUUUCGUAGCAGUGUCAUCGAGAAGGCCUCAUAACAUGAGGAUCACCCAUGUUUGCAUGGGAGGAUAUCGAUGAUACA”, the “apparent Kd” value [3] was 206 nM and the “apparent Kd” value [4] was 56.4 nM.

In the case of “CAUUAACAUGAGGAUCACCCAUGUGAGGAUAUGAUAUUACUAGGACGGCUGUGAUCAAUCAGAAGGCACAUCUU”, the “apparent Kd” value [1] is reported as 25 nM and the “apparent Kd” value [2] is reported as 30 nM.

“GAUCCUUAAGUCAGGAUAUCAAGCAAACUCUAAAUUGAGAAGGGACAUGAGGAUCACCCAUGUCACCGAAAUAA” was tested, and the “apparent Kd” value [1] was 14.7 nM and the “apparent Kd” value [2] was 16.2 nM.

With “GGUUAUUGCAAGGAUAUGCUUUUUUUUGAUAUUGCAGAAGGUGCAACAUGAGGAUCACCCAUGUUGGAGGGAUU” the “apparent Kd” value [1] was 30.8 nM and the “apparent Kd” value [2] was 91.8 nM.

In the case of “AAAAAACAUGAGGAUCACCCAUGUAAGGAUAUGCGAAAAAAAAAAAAAAAAAAAAAAAGCAGAAGGUACAAAAA”, the “apparent Kd” value [1] is reported as 99.1 nM and the “apparent Kd” value [2] is reported as 94.9 nM.

For “GUCUCACAUGAGGAUCACCCAUGUGAGGAUAUGGAUUCGCUGGCCGUAGCCAGUGGAUCCAGAAGGCGCAUGAU”, the “apparent Kd” value [1] was 20.5 nM and the “apparent Kd” value [2] was 22 nM.

For “CUUUUGUGAGGAUAUCAGUAGUAAUACAAUAGUAUUACUACUGAGAAGGUACAUGAGGAUCACCCAUGUUCCUC”, the “apparent Kd” value [1] was 17.8 nM and the “apparent Kd” value [2] was 21.2 nM.

With “AUCAGCUCGUCAGGAUAUACGUCACUGCUUCGGCAGUGUAAUAAAAUAACAUGAGGAUCACCCAUGUAGAAGGGACGAGCUGAU” the “apparent Kd” value [1] was 5.93 nM and the “apparent Kd” value [2] was 6.13 nM.

“AGGGAGUGAGGAUAUGCUGCUCGUCACUUGCGUGAUGAGUAGCAGAAGGUACAUGAGGAUCACCCAUGUAAAGA” was tested, and the “apparent Kd” value [1] was 34.5 nM and the “apparent Kd” value [2] was 22.2 nM.

“GCUACUUAUUUUAAGUAUGAUUUACUAGAAGGUAGAUACAUGAGGAUCACCCAUGUUUAGAGUUCUAAGGAUAUAGUUUGUAGC” was tested, and the “apparent Kd” value [3] was 7.81 nM and the “apparent Kd” value [4] was 7.57 nM.

“UAGAUGUGAGGAUAUGGUAAAGAUAGAAUGAUGAAAGAACUCCAGAAGGCACAUGAGGAUCACCCAUGUAGAUG” was tested, and the “apparent Kd” value [1] was 26.9 nM and the “apparent Kd” value [2] was 55 nM.

With “AAAGUUGGUAGGCCCUCGGAACAUGAGGAUCACCCAUGUAAGGAGGAUAUGCCCGGUACCCGCUGGUAGAAGGCCUUAUAAGAA” the “apparent Kd” value [1] was 7.46 nM and the “apparent Kd” value [2] was 23.5 nM.

With “CAGCGGGUCUUCAGGGUAAUGAACAUGAGGAUCACCCAUGUGCAGGAUAUGACGGAUCCGCACCGUCAGAAGGGCACUAAGUGA” the “apparent Kd” value [1] was 26.7 nM and the “apparent Kd” value [2] was 32.5 nM.

With “AAGAAACAUGAGGAUCACCCAUGUAAAUUCAAGAGAGGAUAUCGUACAUGGAAGAUUCAACGAGAAGGCUCUAGAA” the “apparent Kd” value [3] was 36.5 nM and the “apparent Kd” value [4] was 18.4 nM.

In the case of “CGCCUCGUGUCGAACAUGAGGAUCACCCAUGUAAUGGGCACCGAGGAUAUCCCGCUGGCGUUAUGGGAGAAGGCGGUGGAUUUA”, the “apparent Kd” value [1] is reported as 45 nM and the “apparent Kd” value [2] is reported as 131 nM.

For “UGAUAGGACAGAGGAUAUACGGAUAGGAUCUACUAUCCUCCUUUAAUAACAUGAGGAUCACCCAUGUAGAAGGCUGUCCUAUCU”, the “apparent Kd” value [1] was 15.3 nM and the “apparent Kd” value [2] was 24.2 nM.

With “UACGUACAGAAGUACGCCGGGUCCAGAAGGGACAUGAGGAUCACCCAUGUACCGUUGAUUGCUUGUCAGGAUAUGGACCCGGCC” the “apparent Kd” value [1] was 7.1 nM and the “apparent Kd” value [2] was 27.4 nM.

With “GGUGCGUUUGUGAGGAUAUGCUGGUCCUUGGAUCGGCAGAAGGCACAUGAGGAUCACCCAUGUGGUGUCGUACC” the “apparent Kd” value [1] was 310 nM and the “apparent Kd” value [2] was 29.6 nM.
